Laboratory results: article PMC9476207 (ACS Omega, 2022)

Experiments:
Assay in all cases: NCI-60 single-dose antiproliferative screen
Type in all cases: cell-based
LOX IMVI = conditions: Homo sapiens, 48 h, read-out: growth percent
Method in brief: (§1)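 NCI-60 protocol. Lines were grown in RPMI 1640 with 5% FBS and 2 mM L-glutamine, plated and incubated 24 h at 37 °C; time-zero plates were TCA-fixed. The test compound was dissolved in DMSO, diluted in medium with 50 μg/mL gentamicin and given once at a final 10^-5 M (DMSO control) for 48 h. Cells were fixed with cold TCA (1 h, 4 °C) and stained with 0.4% SRB in 1% acetic acid for 10 min. Dye was dissolved in 10 mM Trizma base and read at 515 nm. Growth percent was calculated from time-zero, test and control ODs.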

MDA-MB-231 ATCC = conditions: Homo sapiens, MDA-MB-231, 48 h, read-out: growth percent
Method in brief: as §1

SF-268 = conditions: Homo sapiens, SF-268, 48 h, read-out: growth percent
Method in brief: as §1

MDA-MB-468 = conditions: Homo sapiens, MDA-MB-468, 48 h, read-out: growth percent
Method in brief: as §1

786-0 = conditions: Homo sapiens, 786-0, 48 h, read-out: growth percent
Method in brief: as §1

RPMI-8226 = conditions: Homo sapiens, RPMI-8226, 48 h, read-out: growth percent
Method in brief: as §1

NCI-H322M = conditions: Homo sapiens, 48 h, read-out: growth percent
Method in brief: as §1

K-562 = conditions: Homo sapiens, K562, 48 h, read-out: growth percent
Method in brief: as §1

SK-OV-3 = conditions: Homo sapiens, SK-OV-3, 48 h, read-out: growth percent
Method in brief: (§2)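 Cells grown in RPMI 1640 with 5% FBS and 2 mM L-glutamine, plated and held 24 h at 37 °C; time-zero plates TCA-fixed. DMSO stocks were diluted in gentamicin-containing medium to a final 10^-5 M, with a DMSO-only control. Exposure 48 h, 5% CO2. Adherent cells TCA-fixed 1 h at 4 °C, stained with 0.4% SRB, solubilised in 10 mM Trizma base, read at 515 nm. Growth percent derived from ODtzero, ODtest and ODctrl.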

A549/ATCC = conditions: Homo sapiens, A549, 48 h, read-out: growth percent
Method in brief: as §1

RXF 393 = conditions: Homo sapiens, RXF 393, 48 h, read-out: growth percent
Method in brief: as §1

TK-10 = conditions: Homo sapiens, TK-10, 48 h, read-out: growth percent
Method in brief: as §2

SN12C = conditions: Homo sapiens, 48 h, read-out: growth percent
Method in brief: as §2

NCI/ADR-RES = conditions: Homo sapiens, 48 h, read-out: growth percent
Method in brief: as §1

OVCAR-4 = conditions: Homo sapiens, OVCAR-4, 48 h, read-out: growth percent
Method in brief: as §1

M14 = conditions: Homo sapiens, M14, 48 h, read-out: growth percent
Method in brief: as §1

BT-549 = conditions: Homo sapiens, BT-549, 48 h, read-out: growth percent
Method in brief: as §1

CAKI-1 = conditions: Homo sapiens, CAKI-1, 48 h, read-out: growth percent
Method in brief: as §1

SR = conditions: Homo sapiens, 48 h, read-out: growth percent
Method in brief: as §2

SK-MEL-5 = conditions: Homo sapiens, SK-MEL-5, 48 h, read-out: growth percent
Method in brief: as §2

EKVX = conditions: Homo sapiens, 48 h, read-out: growth percent
Method in brief: as §1

DU-145 = conditions: Homo sapiens, DU-145, 48 h, read-out: growth percent
Method in brief: as §1

NCI-H522 = conditions: Homo sapiens, NCI-H522, 48 h, read-out: growth percent
Method in brief: as §1

KM12 = conditions: Homo sapiens, KM12, 48 h, read-out: growth percent
Method in brief: as §1

HOP-92 = conditions: Homo sapiens, HOP-92, 48 h, read-out: growth percent
Method in brief: as §1

SK-MEL-2 = conditions: Homo sapiens, SK-MEL-2, 48 h, read-out: growth percent
Method in brief: as §2

HOP-62 = conditions: Homo sapiens, HOP-62, 48 h, read-out: growth percent
Method in brief: as §1

IGROV1 = conditions: Homo sapiens, IGROV-1, 48 h, read-out: growth percent
Method in brief: as §1

CCRF-CEM = conditions: Homo sapiens, 48 h, read-out: growth percent
Method in brief: as §1

HCC-2998 = conditions: Homo sapiens, HCC 2998, 48 h, read-out: growth percent
Method in brief: as §1

MALME-3M = conditions: Homo sapiens, 48 h, read-out: growth percent
Method in brief: as §1

OVCAR-5 = conditions: Homo sapiens, OVCAR-5, 48 h, read-out: growth percent
Method in brief: as §1

SW-620 = conditions: Homo sapiens, SW-620, 48 h, read-out: growth percent
Method in brief: as §2

SK-MEL-28 = conditions: Homo sapiens, SK-MEL-28, 48 h, read-out: growth percent
Method in brief: as §2

MCF-7 = conditions: Homo sapiens, MCF7, 48 h, read-out: growth percent
Method in brief: as §1

SF-295 = conditions: Homo sapiens, SF-295, 48 h, read-out: growth percent
Method in brief: as §1

| SMILES | activity at 10 µM (LOX IMVI) [%] | activity at 10 µM (MDA-MB-231 ATCC) [%] | activity at 10 µM (SF-268) [%] | activity at 10 µM (MDA-MB-468) [%] | activity at 10 µM (786-0) [%] | activity at 10 µM (RPMI-8226) [%] | activity at 10 µM (NCI-H322M) [%] | activity at 10 µM (K-562) [%] | activity at 10 µM (SK-OV-3) [%] | activity at 10 µM (A549/ATCC) [%] | activity at 10 µM (RXF 393) [%] | activity at 10 µM (TK-10) [%] | activity at 10 µM (SN12C) [%] | activity at 10 µM (NCI/ADR-RES) [%] | activity at 10 µM (OVCAR-4) [%] | activity at 10 µM (M14) [%] | activity at 10 µM (BT-549) [%] | activity at 10 µM (CAKI-1) [%] | activity at 10 µM (SR) [%] | activity at 10 µM (SK-MEL-5) [%] | further results |
| --- | --- | --- | --- | --- | --- | --- | --- | --- | --- | --- | --- | --- | --- | --- | --- | --- | --- | --- | --- | --- | --- |
| COc1cc(CNC(=O)CCCC/C=C/C(C)C)ccc1OCc1cn(-c2cc(OC)c(OC)c(OC)c2)nn1 [14m, (E)-N-(3-Methoxy-4-((1-(3,4,5-trimethoxyphenyl)-1H-1,2,3-triazol-4-yl)methoxy)benzyl)-8-methylnon-6-enamide] | 94.4 | 92.7 | 90.5 | 80.4 | 108 | 79.4 | 89.1 | 79.7 | 89.9 | 91 | 104 | 91.6 | 102 | 91.7 | 103 | 94.5 | 79.1 | 79.5 | 86.6 | 77.5 | activity at 10 µM (EKVX): 95.9%; activity at 10 µM (DU-145): 85.4%; activity at 10 µM (NCI-H522): 65.2%; activity at 10 µM (KM12): 103%; activity at 10 µM (HOP-92): 82.5%; activity at 10 µM (SK-MEL-2): 97.6%; activity at 10 µM (HOP-62): 90.7%; activity at 10 µM (IGROV1): 103%; activity at 10 µM (CCRF-CEM): 96.3%; activity at 10 µM (HCC-2998): 91.8%; activity at 10 µM (MALME-3M): 98.5%; activity at 10 µM (OVCAR-5): 109%; activity at 10 µM (SW-620): 102%; activity at 10 µM (SK-MEL-28): 108%; activity at 10 µM (MCF-7): 102%; activity at 10 µM (SF-295): 105% |
| COc1cc(CNC(=O)CCCC/C=C/C(C)C)ccc1OCc1cn(-c2ccc(C)cc2)nn1 [14n, (E)-N-(3-Methoxy-4-((1-(p-tolyl)-1H-1,2,3-triazol-4-yl)methoxy)benzyl)-8-methylnon-6-enamide] | 85.1 | 72.2 | 81.7 | 92.4 | 99.6 | 74.1 | 89.4 | 80 | 94.4 | 84 | 102 | 101 | 89.3 | 87.4 | 88.8 | 93.3 | 105 | 88.5 | 75.5 | 86.8 | activity at 10 µM (EKVX): 84.8%; activity at 10 µM (DU-145): 97%; activity at 10 µM (NCI-H522): 62.1%; activity at 10 µM (KM12): 96%; activity at 10 µM (HOP-92): 83.5%; activity at 10 µM (SK-MEL-2): 91.9%; activity at 10 µM (HOP-62): 86.4%; activity at 10 µM (IGROV1): 98.5%; activity at 10 µM (CCRF-CEM): 87.3%; activity at 10 µM (HCC-2998): 108%; activity at 10 µM (MALME-3M): 110%; activity at 10 µM (OVCAR-5): 108%; activity at 10 µM (SW-620): 102%; activity at 10 µM (SK-MEL-28): 114%; activity at 10 µM (MCF-7): 96.3%; activity at 10 µM (SF-295): 98.9% |
| CCc1ccc(-n2cc(COc3ccc(CNC(=O)CCCC/C=C/C(C)C)cc3OC)nn2)cc1 [14o, (E)-N-(4-((1-(4-Ethylphenyl)-1H-1,2,3-triazol-4-yl)methoxy)-3-methoxybenzyl)-8-methylnon-6-enamide] | 89.3 | 88 | 93 | 79.8 | 100 | 74 | 90.5 | 78.6 | 102 | 88.3 | 101 | 87.4 | 98.5 | 87.7 | 89 | 99.8 | 99.1 | 77.4 | 87.5 | 84 | activity at 10 µM (EKVX): 82.1%; activity at 10 µM (DU-145): 93.8%; activity at 10 µM (NCI-H522): 65.9%; activity at 10 µM (KM12): 100%; activity at 10 µM (HOP-92): 86.5%; activity at 10 µM (SK-MEL-2): 95.2%; activity at 10 µM (HOP-62): 94.5%; activity at 10 µM (IGROV1): 102%; activity at 10 µM (CCRF-CEM): 86.8%; activity at 10 µM (HCC-2998): 99.7%; activity at 10 µM (MALME-3M): 108%; activity at 10 µM (OVCAR-5): 112%; activity at 10 µM (SW-620): 103%; activity at 10 µM (SK-MEL-28): 115%; activity at 10 µM (MCF-7): 102%; activity at 10 µM (SF-295): 100% |
